Measured values taken from ChEMBL document CHEMBL1255317, “Attenuated vancomycin bactericidal activity against Staphylococcus aureus hemB mutants expressing the small-colony-variant phenotype” (2008).

Legend:
Staphylococcus aureus [1] = test: Antimicrobial activity against methicillin resistant Staphylococcus aureus Newman assessed as bacterial killing at 64 times MIC after 24 hrs by time kill study relative to baseline; assay type: functional
In short: (§1)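 Time-kill in Ca/Mg-supplemented BHI. A 0.5 McFarland saline suspension was diluted to about 10^7 CFU/ml with vancomycin in 10-ml cultures, shaken at 35°C. Counts at 0, 1, 2, 4, 6 and 24 h by spiral plating on BHI agar, incubated 24 h at 35°C (48 h for Ia48 and III33). Drug-free growth controls were run. Value is the 24-h log10 CFU/ml change from baseline; runs were duplicate to quadruplicate.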

Staphylococcus aureus [2] = test: Antimicrobial activity against methicillin resistant Staphylococcus aureus isolate A20780 II with hemin auxotrophism and expressing small-colony-variant phenotype isolated from persistent bacterial infection patient assessed as bacterial killing at 64 times MIC after 24 hrs by time kill study; assay type: functional; in short: as §1
Staphylococcus aureus [3] = test: Antimicrobial activity against methicillin resistant Staphylococcus aureus Ia48 containing hemB mutation (hemB::ermB) expressing small-colony-variant phenotype assessed as bacterial killing at 64 times MIC after 24 hrs by time kill study; assay type: functional; in short: as §1
Staphylococcus aureus [4] = test: Antimicrobial activity against methicillin resistant Staphylococcus aureus Newman assessed as bacterial killing by time kill study; assay type: functional, organism-based
Staphylococcus aureus [5] = test: Antimicrobial activity against methicillin resistant Staphylococcus aureus COL assessed as bacterial killing by time kill study; assay type: functional, organism-based
Staphylococcus aureus [6] = test: Antimicrobial activity against methicillin resistant Staphylococcus aureus isolate A20780 I isolated from persistent bacterial infection patient assessed as bacterial killing at 64 times MIC after 24 hrs by time kill study; assay type: functional; in short: as §1
Staphylococcus aureus [7] = test: Antimicrobial activity against methicillin resistant Staphylococcus aureus III33 containing hemB mutation (hemB::ermB) expressing small-colony-variant phenotype assessed as bacterial killing at 64 times MIC after 24 hrs by time kill study; assay type: functional; in short: as §1
Staphylococcus aureus [8] = test: Antimicrobial activity against methicillin resistant Staphylococcus aureus COL assessed as bacterial killing at 64 times MIC after 24 hrs by time kill study relative to baseline; assay type: functional; in short: as §1
Staphylococcus aureus [9] = test: Antimicrobial activity against methicillin resistant Staphylococcus aureus isolate A20780 I isolated from persistent bacterial infection patient assessed as bacterial killing by time kill study; assay type: functional, organism-based

`CN[C@H](CC(C)C)C(=O)N[C@H]1C(=O)N[C@@H](CC(N)=O)C(=O)N[C@H]2C(=O)N[C@H]3C(=O)N[C@H](C(=O)N[C@H](C(=O)O)c4cc(O)cc(O)c4-c4cc3ccc4O)[C@H](O)c3ccc(c(Cl)c3)Oc3cc2cc(c3O[C@@H]2O[C@H](CO)[C@@H](O)[C@H](O)[C@H]2O[C@H]2C[C@](C)(N)[C@H](O)[C@H](C)O2)Oc2ccc(cc2Cl)[C@H]1O` [VANCOMYCIN] was tested. Which log10CFU/ml (Staphylococcus aureus [1]) did it give?
Its log10CFU/ml is 4.81.

And the log10CFU/ml (Staphylococcus aureus [2])?
The log10CFU/ml was 1.78.

And the log10CFU/ml (Staphylococcus aureus [3])?
Its log10CFU/ml is 1.4.

What about the Activity (Staphylococcus aureus [4]) of the same compound?
Its Activity is “Dose-dependent effect”.

What about the Activity (Staphylococcus aureus [5]) of the same compound?
Its Activity is “Dose-dependent effect”.

What about the log10CFU/ml (Staphylococcus aureus [6]) of the same compound?
The log10CFU/ml was 2.39.

What about the log10CFU/ml (Staphylococcus aureus [7]) of the same compound?
Its log10CFU/ml is 1.88.

And the log10CFU/ml (Staphylococcus aureus [8])?
The log10CFU/ml was 3.99.

And the Activity (Staphylococcus aureus [9])?
Its Activity is “Dose-dependent effect”.
